Assay results from paper PMC6246805 (SLAS discovery : advancing life sciences R & D, 2018).
Counter-ions that a name gives are not always drawn.

What was measured:
[1] = molecular target: T1, aerobactin synthetase IucA (Klebsiella pneumoniae, UniProt A0A1A9TA96); format: biochemical, hypervirulent K. pneumoniae hvKP1; details: for inhibition of IucA in pilot screen and follow-up: pilot screen of 4,400 bioactives, enzyme-initiated protocol; for effect of increasing IucA concentration on apparent potency: 20, 200, or 2,000 nM IucA; for effect of increasing IucA concentration on apparent potency / effect of 1 h pre-incubation with IucA on apparent potency: MG assay; for effect of 1 h pre-incubation with IucA on apparent potency: compared to reactions without pre-incubation
IucA [2] = details: read-out: KM for IucA; cited from earlier work
IucA [3] = assay: Fluorescence-based thermal shift assay; format: binding, hypervirulent K. pneumoniae hvKP1; details: substrates ATP (1.5 mM) and citrate (1.5 mM)
Outline: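 Purified IucA (10 μg per sample) with 5× SYPRO Orange, in the more concentrated buffer used for substrate runs: 50 mM HEPES, 150 mM NaCl, 0.2 mM TCEP, pH 7.5. ATP and citrate were each at 1.5 mM. Samples were heated from 25 to 99 °C over 45 min in a real-time PCR instrument, reading fluorescence (ex 545/em 568 nm) every 0.5 °C. TM was taken as the maximum of the first derivative of the melt curve.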

[4] = molecular target: T1, aerobactin synthetase IucA; assay: Orthogonal luminescence; format: biochemical, hypervirulent K. pneumoniae hvKP1; details: 30 min pre-incubation, substrate-initiated
[5] = ref PubChem database; cited from earlier work
bacterial IspE kinase = details: cited from earlier work
RecA = details: cited from earlier work
human RAD51 recombinase = details: cited from earlier work

With O=C(O)c1cc[c]([Hg][Cl])cc1 [4-chloromercuribenzoic acid, reference compound] the “inhibition of IucA in pilot screen and follow-up” value (“inhibition of IucA” for short) [1] was “identified in the initial screen”.
In the case of Nc1ncnc2c1ncn2[C@@H]1O[C@H](COP(=O)(O)OP(=O)([O-])OP(=O)([O-])O)[C@@H](O)[C@H]1O.[Na+].[Na+] [ATP, adenosine triphosphate disodium salt hydrate], the Km (IucA [2]) is listed as 130 ± 30 µM and the “shift in the melting temperature (TM) of IucA” value (IucA [3]) is listed as “+2–5 °C”.
In the case of CC1=NN(c2nc(-c3ccc(Cl)cc3)cs2)C(=O)/C1=C\c1ccc2c(c1)OCO2 [CB02], the “dose-dependent activity, secondary luminescence assay” value [4] is reported as “most potent dose-dependent activity”, the “effect of increasing IucA concentration on apparent potency” value [1] is reported as “apparent potency was reduced” and the “effect of 1 h pre-incubation with IucA on apparent potency” value [1] is reported as “increased apparent potency”. For the same compound, the “dose-dependent activity, primary substrate-initiated MG assay” value ([1]; purchased compounds, substrate-initiated protocol) was “highest potency” and the “reported active in unique PubChem bioassays” value [5] was 2 out of 8.
For COc1ccc(-n2c(-c3cccnc3)nc3ccccc3c2=O)cc1 [CB04], the “inhibition of IspE kinase” value (bacterial IspE kinase) is listed as “potent inhibitors”.
In the case of O=c1c2ccccc2nc(-c2cccnc2)n1-c1ccc(Br)cc1 [CB05], the “inhibition of IspE kinase” value (bacterial IspE kinase) is given as “potent inhibitors”.
In the case of O=c1c2ccccc2nc(/C=C/c2cccnc2)n1Cc1ccccc1 [CB06], the “effect of increasing IucA concentration on apparent potency” value [1] is listed as “apparent potency was reduced”, the “effect of 1 h pre-incubation with IucA on apparent potency” value [1] is listed as “increased apparent potency” and the “inhibition of E. coli RecA” value (RecA) is listed as “did not inhibit”. The “inhibition of human RAD51 recombinase” value (human RAD51 recombinase) was “inhibitor”.
In the case of O=c1c2ccccc2[se]n1-c1ccccc1 [Ebselen, reference compound], the “inhibition of IucA” value [1] is reported as “identified as an inhibitor”.
For O=C([O-])c1ccccc1-c1c2cc(Br)c(=O)cc-2oc2[c]([Hg+])c([O-])c(Br)cc12.[Na+].[Na+].[OH-] [Merbromin, reference compound], the “inhibition of IucA” value [1] was “identified in the initial screen”.
In the case of O=C(O)CC(O)(CC(=O)O)C(=O)O [citrate, sodium citrate tribasic dihydrate], the Km (IucA [2]) is given as 180 ± 30 µM.
With CC(=O)[O][Hg][c]1ccccc1 [phenylmercuric acetate, reference compound] the “inhibition of IucA” value [1] was “identified in the initial screen”.
In the case of C[CH2][Hg][S]c1ccccc1C(=O)[O-].[Na+] [thiomersal, reference compound], the “inhibition of IucA” value [1] is reported as “identified in the initial screen”.
